Source: ChEMBL document CHEMBL1157410, “7-aryl 1,5-dihydro-benzo[e][1,4]oxazepin-2-ones and analogs as non-steroidal progesterone receptor antagonists” (Bioorg Med Chem, 2008)
Active and inactive are the calls of the source. The calls are words filed in the database; no cut-off is given here.

What was measured:
Rattus norvegicus = test: Activity in ovariectomized rat assessed as inhibition of progesterone-induced decidualization at 3 mg/kg, po; type: functional; design: scale not given: the % may be the effect or the level left
Androgen receptor = biological target: T1, Androgen receptor (Homo sapiens, UniProt P10275)
T1 sequence (P10275 whole entry): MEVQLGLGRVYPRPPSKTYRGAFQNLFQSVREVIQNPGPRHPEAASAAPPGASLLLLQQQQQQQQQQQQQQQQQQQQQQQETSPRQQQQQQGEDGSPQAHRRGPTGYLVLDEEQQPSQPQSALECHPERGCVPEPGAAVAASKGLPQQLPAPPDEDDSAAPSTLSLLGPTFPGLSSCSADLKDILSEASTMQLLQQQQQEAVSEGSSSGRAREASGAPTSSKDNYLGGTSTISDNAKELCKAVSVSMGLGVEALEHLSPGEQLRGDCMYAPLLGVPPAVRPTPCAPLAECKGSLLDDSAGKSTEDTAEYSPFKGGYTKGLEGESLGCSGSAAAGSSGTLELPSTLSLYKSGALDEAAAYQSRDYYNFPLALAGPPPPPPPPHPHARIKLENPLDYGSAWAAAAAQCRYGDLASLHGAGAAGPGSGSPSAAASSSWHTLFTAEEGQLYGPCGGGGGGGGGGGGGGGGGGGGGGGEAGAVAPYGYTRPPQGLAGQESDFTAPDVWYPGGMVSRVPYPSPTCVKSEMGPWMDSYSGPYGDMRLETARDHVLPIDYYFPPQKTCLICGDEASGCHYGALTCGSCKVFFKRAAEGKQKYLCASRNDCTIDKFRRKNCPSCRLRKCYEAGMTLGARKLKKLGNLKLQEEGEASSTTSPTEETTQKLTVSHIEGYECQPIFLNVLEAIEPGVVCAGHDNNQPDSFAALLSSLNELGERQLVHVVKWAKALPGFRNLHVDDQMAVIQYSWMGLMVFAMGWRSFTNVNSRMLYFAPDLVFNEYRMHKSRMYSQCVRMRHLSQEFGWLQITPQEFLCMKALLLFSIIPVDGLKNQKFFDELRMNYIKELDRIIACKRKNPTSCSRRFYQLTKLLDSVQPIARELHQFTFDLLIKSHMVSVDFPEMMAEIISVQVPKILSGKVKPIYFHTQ

[1] = biological target: T2, Estrogen receptor (Homo sapiens) (UniProt P03372); test: Antagonist activity at cloned estrogen receptor-ligand binding domain expressed in african green monkey COS7 cells by GAL4 luciferase reporter assay upto 10 uM; type: cell-based; settings: COS-7
T2 sequence (whole entry): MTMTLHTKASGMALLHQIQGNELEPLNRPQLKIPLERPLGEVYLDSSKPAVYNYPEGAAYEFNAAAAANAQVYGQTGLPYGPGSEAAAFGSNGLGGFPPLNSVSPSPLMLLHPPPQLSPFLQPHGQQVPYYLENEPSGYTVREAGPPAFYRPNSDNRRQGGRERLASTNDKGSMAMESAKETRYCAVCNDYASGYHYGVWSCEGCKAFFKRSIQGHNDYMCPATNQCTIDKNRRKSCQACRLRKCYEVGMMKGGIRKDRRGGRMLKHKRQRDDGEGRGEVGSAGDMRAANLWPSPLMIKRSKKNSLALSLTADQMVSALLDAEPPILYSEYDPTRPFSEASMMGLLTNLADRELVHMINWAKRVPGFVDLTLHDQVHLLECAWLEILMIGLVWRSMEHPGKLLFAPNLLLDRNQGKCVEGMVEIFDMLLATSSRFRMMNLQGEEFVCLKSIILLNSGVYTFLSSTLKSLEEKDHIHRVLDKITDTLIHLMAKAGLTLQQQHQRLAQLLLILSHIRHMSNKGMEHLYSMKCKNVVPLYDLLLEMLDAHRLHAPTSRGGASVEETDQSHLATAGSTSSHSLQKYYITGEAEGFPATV
How it was run: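 COS-7 cells in phenol red-free DMEM with 10% charcoal/dextran-treated FBS were transfected for 16 h with a GAL4-DBD/receptor-LBD fusion plasmid and a GAL4_UAS (5 copies, E1b TATA) luciferase reporter, 50 ng/well each. Cells were then given compound for 20 h, and luciferase activity was read from cell lysates by luminometer.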

[2] = Selectivity for progesterone receptor over androgen receptor
[3] = Selectivity for progesterone receptor over estrogen receptor
[4] = Selectivity for progesterone receptor over glucocorticoid receptor
[5] = Selectivity for progesterone receptor over mineralocorticoid receptor

For `CCC1(c2ccco2)OCC(=O)Nc2ccc(-c3cc(F)cc(C#N)c3)cc21` (stereo unspecified), the Activity (Rattus norvegicus) was 50%, the IC50 (Androgen receptor) was 690 nM and the Activity [1] was “inactive”.

In the case of `CC1(C)OCC(=O)Nc2ccc(-c3cc(F)cc(C#N)c3)cc21`, the Selectivity ratio [2] is reported as > 100, the Activity (Rattus norvegicus) is reported as 50% and the Selectivity ratio [3] is reported as > 100. For the same compound, the IC50 (Androgen receptor) was > 3000 nM, the Selectivity ratio [4] was > 100 and the Selectivity ratio [5] was > 100. The Activity [1] was “inactive”.

With `N#Cc1cc(F)cc(-c2ccc3c(c2)C(c2ccco2)(c2ccco2)OCC(=O)N3)c1` the Selectivity ratio [2] was > 100, the Selectivity ratio [3] was > 100 and the IC50 (Androgen receptor) was > 3000 nM. For the same compound, the Selectivity ratio [4] was > 100, the Selectivity ratio [5] was > 100 and the Activity [1] was “inactive”.
